# Bioassay records: PubChem, The Scripps Research Institute Molecular Screening Center
# Hits are enriched below; roughly 1.8% of the tested compounds scored in any of these assays.
# EphB4 ephrin blk = EphB4-ephrin-B2 interaction antagonists, primary screen, biochemical, TNYL-RAW peptide probe, fluorescence polarization; 0.15% of 97,000 active; AID 720, 2007; EphB4 LBD / TNYL-RAW-Alexa532 peptide; Ephrin type-B receptor 4 (Homo sapiens), P54760; inhibition, % at 7 µM;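 active = inhibition above the screen-wide mean inhibition plus 3 SD, cut at about 15% in these data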;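 note: 0% = DMSO wells and 100% = excess unlabeled TNYL-RAW peptide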
# Target sequence (P54760 whole entry, looked up, the tested form may be a part): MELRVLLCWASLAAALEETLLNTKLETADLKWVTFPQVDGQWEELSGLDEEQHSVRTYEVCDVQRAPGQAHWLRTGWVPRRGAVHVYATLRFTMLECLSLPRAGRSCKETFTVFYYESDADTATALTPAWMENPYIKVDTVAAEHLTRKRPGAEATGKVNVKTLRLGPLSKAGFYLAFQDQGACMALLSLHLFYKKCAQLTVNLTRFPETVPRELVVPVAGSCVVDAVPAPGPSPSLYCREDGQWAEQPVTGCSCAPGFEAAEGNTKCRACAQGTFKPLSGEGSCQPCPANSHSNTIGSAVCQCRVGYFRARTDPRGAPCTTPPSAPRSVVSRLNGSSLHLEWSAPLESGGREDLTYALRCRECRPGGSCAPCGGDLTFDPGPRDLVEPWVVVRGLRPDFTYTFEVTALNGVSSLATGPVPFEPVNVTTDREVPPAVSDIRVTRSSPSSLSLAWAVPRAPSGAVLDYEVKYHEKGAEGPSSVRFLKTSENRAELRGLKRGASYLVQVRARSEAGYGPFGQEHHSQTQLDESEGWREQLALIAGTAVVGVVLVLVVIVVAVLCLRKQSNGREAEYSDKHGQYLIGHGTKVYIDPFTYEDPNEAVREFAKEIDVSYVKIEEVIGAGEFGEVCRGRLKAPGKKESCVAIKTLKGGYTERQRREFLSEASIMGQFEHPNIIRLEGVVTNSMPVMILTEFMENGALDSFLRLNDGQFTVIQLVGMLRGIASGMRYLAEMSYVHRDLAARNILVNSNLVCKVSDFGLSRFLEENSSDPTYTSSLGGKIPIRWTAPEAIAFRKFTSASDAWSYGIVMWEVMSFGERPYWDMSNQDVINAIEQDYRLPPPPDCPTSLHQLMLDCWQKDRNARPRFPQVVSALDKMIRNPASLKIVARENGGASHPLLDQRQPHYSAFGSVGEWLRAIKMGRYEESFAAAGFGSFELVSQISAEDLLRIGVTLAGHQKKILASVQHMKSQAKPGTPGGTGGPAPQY
# S1P2 agonist = S1P2 receptor agonists, primary screen, cell-based; S1P2-expressing cell line, agonist reporter read-out; 0.46% of 97,000 active; activation, % at 4.5 µM; Sphingosine 1-phosphate receptor 2 (Homo sapiens), O95136; in the data active = activation above about 16%;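 note: 0% = vehicle low control and 100% = maximal reference agonist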
# S1P2 blocker = human S1P2 receptor antagonists, primary screen, cell-based; Sphingosine 1-phosphate receptor 2 (Homo sapiens), O95136; cell-based S1P2 antagonist assay, inhibition at 5 uM; inhibition, % at 5 µM; 0.21% of 97,000 active; in the data active = inhibition above about 45%;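 note: CRE beta-lactamase reporter cells expressing human S1P2 stimulated with S1P; 0% = agonist at EC80 alone and 100% = agonist plus reference antagonist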
# HIV Rev-RRE inh = HIV-1 Rev-RRE binding inhibitors, primary screen, biochemical, FRET, protein-RNA interaction; P05866; 0.79% of 97,000 active; Rev peptide-RRE RNA binding; inhibition, % at 8 µM; AID 704, 2007;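 active = inhibition above the screen-wide mean plus 3 SD, cut at about 35% in these data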;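 note: 0% = median DMSO wells and 100% = median Neomycin B control wells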
#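 System: Cy5-labelled duplex RRE RNA binding fluorescein-labelled HIV Rev peptide; Signal: fluorescein-to-Cy5 FRET, 480 nm excitation; Also added: labelled Rev peptide; Compound: one concentration, 8 µM nominal; Buffer or medium: HEPES pH 7.5 salt buffer with EDTA; Read-out: % inhibition of FRET ratio versus controls; Schedule: 5 min preincubation and 15 min binding, 25 °C.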
# GALR2 blocker = GALR2 antagonists in receptor-expressing cells, primary screen; antagonist mode; 0.39% of 140,000 active; inhibition, % at 4 µM; Galanin receptor type 2 (Homo sapiens), O43603; AID 828, 2007;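 note: cells stimulated with galanin 1-16 at roughly its EC80; 0% = agonist challenge control and 100% = basal control without agonist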
# GALR2 ag = GALR2 receptor agonists, primary screen, cell-based; GALR2-expressing cells, agonist activation read-out; activation, % (concentration not given with the values); 0.48% of 140,000 active; in the data active = activation above about 5%, passing the limit was not always enough;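 note: 0% = vehicle buffer wells and 100% = reference agonist at full effect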
# GALR2 ant conf = GALR2 antagonists, retest of hits, confirmation, cell-based; 60% of 480 active; GALR2-expressing cells, antagonist mode, inhibition; shares compounds with GALR2 blocker; inhibition, % at 4 µM; AID 866, 2007;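 note: cells stimulated with galanin at about its EC80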
# BLA inhib ctr = inhibitors of NFAT-driven beta-lactamase reporter, confirmation, counter-screen for GALR2 antagonist project, CHO NFAT-bla cells, FRET readout. shares compounds with GALR2 blocker. thapsigargin-stimulated. inhibition, % at 4.2 µM. 36% of 480 active. AID 867, 2007;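 active = inhibition above the mean inhibition across tested compounds plus 3 SD, cut at about 27% in these data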;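 note: 0% = 500 nM thapsigargin stimulated wells and 100% = unstimulated BSA only wells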
# The depositor's hits bear a star; · = no result given; [ ] = remark or other dose. Cut-off read from the data, not from the text of the source, unless noted: active = inhibition above about 27%; inactive = the rest.
SMILES,EphB4 ephrin blk,S1P2 agonist,S1P2 blocker,HIV Rev-RRE inh,GALR2 blocker,GALR2 ag,GALR2 ant conf,BLA inhib ctr
Cc1ccc(Nc2nc(-c3c(C)nc4ccccn34)cs2)cc1,1.9,-3.8,23.2,6.2,34.0*,-1.5,40.1*,59.5*
CC(C)OC(=O)CSc1nc2ccccc2s1,2.8,-3.5,-24.2,0.1,33.7*,-2.5,6.3,15.5
COc1ccc(/C=C(/C(=O)c2cccs2)N2C=CC=CC2=C(C#N)C#N)cc1,·,·,·,·,37.7*,2.9,66.4*,55.3*
c1ccc(-c2nc(N3CCCCC3)nc3ccccc23)cc1,0.7,2.6,-19.3,16.5,-1.6,0.9,·,·
COc1ccccc1Nc1nc(-c2c(C)[nH]c3ccccc23)cs1,·,·,·,·,30.4*,2.4,18.2,15.4
O=C(N/N=C/C(Br)=C/c1ccccc1)c1n[nH]c2c1CCC2,10.1,0.1,14.6,5.7,37.4*,0.0,33.3*,60.2*
CCn1c(SCC(=O)c2ccc(OC)cc2)nnc1C1CC1,4.9,-1.3,-3.0,0.7,1.3,0.6,·,·
COc1ccccc1Nc1nc(N)nc(CSC(=S)N2CCCCC2C)n1 (centres undefined),·,·,·,·,-12.8,-0.8,·,·
Cc1ccc(NC(=O)C2(c3ccccc3)CC2(Cl)Cl)cc1C (centres undefined),1.9,-6.5,15.2,13.4,-19.2,-1.3,·,·
COc1cc(/C=C2\SC(=Nc3ccccc3)N(CCc3c[nH]c4ccccc34)C2=O)ccc1OC(C)C(=O)O (centres undefined),·,·,·,·,-16.0,1.2,·,·
N#C/C(=C\c1c(N2CCC(C(N)=O)CC2)nc2ccccn2c1=O)C(=O)NCc1ccco1,·,·,·,·,2.4,-0.3,·,·
O=C(CSc1nc2c([nH]c3ccccc32)c(=O)n1-c1ccccc1)N1CCOCC1,·,·,·,·,2.4,-1.6,·,·
Cc1ccc(N=C2NC(=O)CS2)c(C)c1,4.3,-1.8,18.7,2.2,-0.2,-0.1,·,·
COCCNC(=O)c1c(N)n(-c2cccc(C)c2)c2nc3ccccc3nc12,6.0,10.2,-11.6,8.9,2.6,3.5,·,·
CCn1c2ccc(C)cc2c2nnc(NN)nc21,·,·,·,·,-8.8,1.0,·,·
CCOC(=O)CSc1nnc(NC(=O)c2cccc([N+](=O)[O-])c2C)s1,·,·,·,·,-6.9,-1.4,·,·
COc1ccc(-c2noc(CCC(=O)Nc3ccc4c(c3)OCCO4)n2)cc1,-0.3,-4.5,-1.2,5.9,28.4*,-5.2,6.8,9.6
COc1ccc(/C=C2\CC/C(=C\c3ccc(OC)c(OC)c3)C2=O)cc1OC,·,·,·,·,6.4,-1.4,·,·
CS(=O)(=O)c1nc(-c2ccco2)cc(C(F)(F)F)n1,-1.9,-8.4,23.8,8.5,27.0*,2.9,52.9*,43.5*
CCOC(=O)/C=c1\s/c(=C\c2ccc(C(F)(F)F)cc2)c(=O)n1CC(=O)NCc1ccco1,·,·,·,·,-4.7,-0.2,·,·
COc1ccc(C2=NOC(C(=O)Nc3ccc(C(C)=O)cc3)C2)cc1OC (centres undefined),1.2,-4.9,15.0,1.0,11.4,-1.2,·,·
O=C(Nc1ccccc1)c1nnsc1S(=O)c1ccc(Cl)cc1 (centres undefined),3.0,-5.6,64.3*,9.9,39.5*,-3.8,35.1*,56.5*
Cc1ccc(NC(=O)CC(O)(C(F)(F)F)C(F)(F)F)c(Br)c1,-5.3,-8.6,-2.3,8.9,27.7*,-4.1,10.2,5.2
COc1ccc(-c2nc3ccccc3c(=O)n2CCOc2cc(C)ccc2C)cc1,·,·,·,·,-2.2,-1.4,·,·
Nc1ccc2c(C(F)(F)F)cc(=O)oc2c1,-0.9,2.8,35.0,11.1,39.1*,1.6,22.9,45.6*
SMILES,EphB4 ephrin blk,S1P2 agonist,S1P2 blocker,HIV Rev-RRE inh,GALR2 blocker,GALR2 ag,GALR2 ant conf,BLA inhib ctr
O=c1c2c(-c3cccs3)csc2ncn1-c1ccc(Br)cc1,-7.5,1.6,-38.0,-3.6,55.2*,-0.4,13.4,8.1
Cc1ccccc1-c1nnc(NC(=O)c2cc3ccccc3oc2=O)s1,·,·,·,·,11.6,-1.7,·,·
CCOc1ccc(C(=O)c2cc([N+](=O)[O-])ccc2N2CCOCC2)cc1,·,·,·,·,50.6*,2.4,30.0*,67.6*
O=C(Nc1ccccc1)Nc1cc(OCC(F)(F)F)cc(OCC(F)(F)F)c1,·,·,·,·,27.3*,-1.7,19.3,11.8
O=C(Nc1ccc(Cl)cn1)c1ccc(-c2ccc(Cl)c(Cl)c2)o1,4.1,-7.7,19.5,10.1,-8.9,-2.4,·,·
Cc1ccc(NC(=O)/C=C/c2ccco2)nc1,·,·,·,·,34.0*,0.4,23.4,48.0*
N#CC(C#N)=C1C=CC=CN1/C(=C\c1ccco1)C(=O)c1ccc(Br)cc1,·,·,·,·,65.4*,0.0,68.4*,68.3*
COc1ccc(C(=O)c2cc([N+](=O)[O-])ccc2N2CCOCC2)cc1,·,·,·,·,33.9*,2.3,27.9*,49.5*
COc1ccc(N2CCn3c2nc2c3c(=O)n(CCc3ccccc3)c(=O)n2C)c(OC)c1,3.4,-11.6,4.6,3.2,-1.1,-0.1,·,·
O=C1/C(=C/c2ccc(N3CCOCC3)o2)SC(=Nc2ccccc2)N1CCc1c[nH]c2ccccc12,3.4,-7.8,67.5*,136.0*[fluorescence artefact?],27.5*,1.8,27.0*,43.2*
COc1ccc(/C=N/NC(=O)CN2CCSCC2)cc1C,·,·,·,·,4.9,-1.0,·,·
N#Cc1c(-c2ccc3c(c2)OCO3)csc1N,0.4,-4.5,-10.4,4.9,-5.0,-2.5,·,·
N#CC(C#N)=C1C=CC=CN1/C(=C\c1ccco1)C(=O)c1ccccc1,·,·,·,·,54.9*,0.5,79.4*,83.1*
COc1ccc(C(=O)/C(=C\c2ccco2)N2C=CC=CC2=C(C#N)C#N)cc1,1.1,1.7,40.4,10.0,41.7*,-1.4,51.6*,49.4*
O=C1C=C(Nc2ccccc2O)c2ccccc2C1=O,-1.5,-7.5,5.1,12.4,27.6*,-1.9,14.5,29.0*
COc1ccc(CNC(=O)Cc2nn(C)c(=O)c3ccccc23)cc1,-4.1,-2.0,21.4,3.5,36.0*,-0.7,23.0,5.5
COc1ccc([N+](=O)[O-])cc1NC(=O)C(C)Sc1nc(-c2ccccc2)cs1 (centres undefined),·,·,·,·,-0.2,-0.9,·,·
CC(C)NC(=S)N/N=C/c1cc(Br)ccc1O,·,·,·,·,8.4,-2.1,·,·
CCOC(=O)c1cc2c(=O)n3ccccc3nc2n(Cc2ccco2)c1=NC(=O)c1cccnc1,-0.6,2.5,7.1,12.2,-5.5,-0.7,·,·
Cc1cc(NC(=O)/C(C#N)=C/c2ccco2)n(-c2ccccc2)n1,·,·,·,·,2.2,0.0,·,·
